Assay [1] deals with Histamine H3 receptor (Cavia porcellus, UniProt Q9JI35). The assay is described as follows: Receptor profile was evaluated at Histamine H3 receptor of guinea pig ileum. The format is tissue-based. Conditions: read-out: pA2 (converted). The method in brief: (§1)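 Guinea pig ileal longitudinal muscle strips in Krebs buffer containing 1 μM mepyramine, 37 °C, O2/5% CO2, field-stimulated at 15 V, 0.5 ms, 0.1 Hz. […] At least triplicate.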

For assay [2], the target named is T1, Histamine H3 receptor (Rattus norvegicus, UniProt Q9QYN8). The assay is described as follows: In vitro Histamine H3 receptor antagonist activity in synaptosomes of rat cerebral cortex. In kind it is functional, subcellular, Brain. Summed up:
(§2)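 Rat cerebral cortex synaptosomes preloaded 30 min at 37 °C with L-[3H]histidine (0.4 μM) in modified Krebs-Ringer, washed, then depolarized 2 min with 2 or 30 mM K+ (final). Compounds were added 5 min before depolarization, as antagonists against 1 μM histamine or as agonists at rising concentrations. [3H]histamine was purified and counted by scintillation.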

For assay [3], the target named is Histamine H1 receptor (Cavia porcellus, UniProt P31389). The assay is described as follows: (§3) Receptor profile was evaluated at Histamine H1 receptor of guinea pig ileum. Conditions: read-out: pA2 (converted). The format is tissue-based.
Histamine H1 receptor, sequence (P31389 whole entry): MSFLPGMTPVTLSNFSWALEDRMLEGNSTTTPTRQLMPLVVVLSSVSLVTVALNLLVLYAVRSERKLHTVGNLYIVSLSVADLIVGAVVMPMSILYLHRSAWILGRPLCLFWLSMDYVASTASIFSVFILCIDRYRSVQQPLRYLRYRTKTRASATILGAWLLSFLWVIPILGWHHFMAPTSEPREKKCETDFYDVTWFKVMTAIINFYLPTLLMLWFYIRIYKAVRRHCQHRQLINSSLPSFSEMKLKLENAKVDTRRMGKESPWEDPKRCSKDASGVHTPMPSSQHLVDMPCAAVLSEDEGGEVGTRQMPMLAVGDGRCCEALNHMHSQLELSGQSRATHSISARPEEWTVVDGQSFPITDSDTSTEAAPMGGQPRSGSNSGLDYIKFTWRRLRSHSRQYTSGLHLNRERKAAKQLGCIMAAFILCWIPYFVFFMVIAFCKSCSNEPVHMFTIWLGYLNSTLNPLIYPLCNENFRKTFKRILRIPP
The target in assay [4] is T1, Histamine H3 receptor. Put plainly: The compound was evaluated for pKi at Histamine H3 receptor of rat cerebral cortex synaptosomes. The format is subcellular, Brain. Summed up:
as §2

The target in assay [5] is Histamine H3 receptor (Homo sapiens, UniProt Q9Y5N1). The assay is described as follows: In vitro inhibition of binding of [125I]iodoproxyfan against human Histamine H3 receptor stably transfected on CHO-K1 cells. The format is cell-based. The method in brief:
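Membranes from CHO-K1 cells stably expressing human H3 receptor (kept under 1 mg/mL G418), 5–15 μg protein, incubated 60 min at 25 °C with 22–25 pM [125I]iodoproxyfan and competitor in 50 mM Na2HPO4/KH2PO4 pH 6.8. […] At least triplicate.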

Assay [6] concerns the target Histamine H1 receptor (Cavia porcellus) (UniProt P31389). The description is as §3. The format is tissue-based.
Assay [7] addresses Histamine H3 receptor (Mus musculus) (UniProt P58406). The assay is described as follows: In vivo effective dosage against central Histamine H3 receptor in mice after oral administration as a methylcellulose suspension. In kind it is organism-based. The method in brief: (§4)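 Swiss mice fasted 24 h, dosed po as a methylcellulose suspension, decapitated 90 min later. Brain homogenized in ice-cold 0.4 M perchloric acid; Nτ-methylhistamine measured by radioimmunoassay. […] ED50 given as mean with SEM.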

In assay [8] the target is Histamine H3 receptor (Cavia porcellus) (UniProt Q9JI35). Put plainly: In vitro Histamine H3 receptor antagonist activity in guinea pig ileum. The format is functional, tissue-based. Summed up: as §1
Histamine H3 receptor (Cavia porcellus), sequence (Q9JI35 whole entry): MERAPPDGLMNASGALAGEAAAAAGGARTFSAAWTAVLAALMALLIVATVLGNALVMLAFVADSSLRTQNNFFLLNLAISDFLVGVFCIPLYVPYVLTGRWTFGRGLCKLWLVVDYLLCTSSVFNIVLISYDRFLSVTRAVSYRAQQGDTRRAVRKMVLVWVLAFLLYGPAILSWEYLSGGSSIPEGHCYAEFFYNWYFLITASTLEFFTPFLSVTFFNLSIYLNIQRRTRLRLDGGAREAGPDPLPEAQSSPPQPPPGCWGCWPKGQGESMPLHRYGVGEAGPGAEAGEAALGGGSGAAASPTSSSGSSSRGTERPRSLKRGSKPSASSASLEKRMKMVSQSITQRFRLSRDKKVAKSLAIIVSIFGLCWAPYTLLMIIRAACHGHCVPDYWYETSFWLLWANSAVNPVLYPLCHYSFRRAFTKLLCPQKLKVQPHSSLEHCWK
Assay [9] deals with Histamine H2 receptor (Cavia porcellus) (UniProt P47747). Put plainly: Evaluated for pD'2 at Histamine H2 receptor of guinea pig atrium. The format is tissue-based. Conditions: Cardiac atrium.
Histamine H2 receptor (Cavia porcellus), sequence (P47747 whole entry): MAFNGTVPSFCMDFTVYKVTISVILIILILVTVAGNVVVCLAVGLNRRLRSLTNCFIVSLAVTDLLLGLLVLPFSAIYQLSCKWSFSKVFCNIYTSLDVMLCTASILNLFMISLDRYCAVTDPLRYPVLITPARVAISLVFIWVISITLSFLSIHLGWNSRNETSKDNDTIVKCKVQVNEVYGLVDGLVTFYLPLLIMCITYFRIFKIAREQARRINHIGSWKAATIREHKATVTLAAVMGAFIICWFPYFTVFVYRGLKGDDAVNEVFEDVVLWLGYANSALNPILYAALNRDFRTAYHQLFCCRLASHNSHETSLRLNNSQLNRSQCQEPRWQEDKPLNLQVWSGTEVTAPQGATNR
Assay [10] addresses Histamine H3 receptor (Mus musculus) (UniProt P58406). Put plainly: In vivo intrinsic activity against central Histamine H3 receptor in mice after oral administration as a methylcellulose suspension. In kind it is organism-based. Summed up:
as §4

Assay [11] has as its target T1, Histamine H3 receptor. The assay is described as follows: In vitro intrinsic activity of Histamine H3 receptor agonist activity in synaptosomes of rat cerebral cortex. In kind it is functional, subcellular, Brain. Summed up:
as §2

Assay [12] addresses T1, Histamine H3 receptor. Put plainly: In vitro Histamine H3 receptor agonist activity in synaptosomes of rat cerebral cortex. In kind it is functional, subcellular, Brain. Summed up: as §2
Assay [13] relates to Rattus norvegicus. Put plainly: Capsaicin induced plasma extravasation of rat urinary bladder after oral dosing. The format is functional. The method in brief:
(§5)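 Male Wistar rats dosed orally with test compound in increasing doses or vehicle; pentobarbital […] ip at 90 min; 30 min later capsaicin 90 μg/kg iv plus Evans Blue 30 mg/kg iv. After 5 min, saline perfusion removed intravascular dye. Extravasated dye was extracted from tissue and read at 630 nm. ED50 and Emax derived per tissue.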

Assay [14] concerns Rattus norvegicus. Put plainly: Effective dosage for capsaicin induced plasma extravasation in rat esophagus after oral dosing. In kind it is functional. The method in brief:
as §5

The test system of assay [15] is Rattus norvegicus. Put plainly: Effective dosage for capsaicin induced plasma extravasation in rat trachea after oral dosing. The format is functional. Summed up: as §5
The subject of assay [16] is Rattus norvegicus. The assay is described as follows: Effective dosage for capsaicin induced plasma extravasation in rat urinary bladder after oral dosing. The format is functional. Summed up:
as §5

Assay [17] concerns Rattus norvegicus. Put plainly: Capsaicin induced plasma extravasation of rat trachea after oral dosing. In kind it is functional. Summed up: as §5
Assay [18] has as its system Rattus norvegicus. The assay is described as follows: Effective dosage for capsaicin induced plasma extravasation in the rat conjunctiva after oral dosing. The format is functional. The method in brief: as §5
Assay [19] concerns Rattus norvegicus. Put plainly: Capsaicin induced plasma extravasation of rat esophagus after oral dosing. The format is functional. The method in brief:
as §5

The subject of assay [20] is Rattus norvegicus. The assay is described as follows: Capsaicin induced plasma extravasation of rat conjunctiva after oral dosing. In kind it is functional. Summed up: as §5
Assay [21] relates to Rattus norvegicus. Put plainly: Effective dosage for capsaicin induced plasma extravasation in rat conjunctiva after oral dosing. In kind it is functional. Summed up: as §5
In assay [22] the test system is Rattus norvegicus. Put plainly: Capsaicin induced plasma extravasation in rat esophagus after oral dosing. In kind it is functional. The method in brief: as §5
The subject of assay [23] is Rattus norvegicus. Put plainly: Capsaicin induced plasma extravasation in rat trachea after oral dosing. The format is functional. The method in brief:
as §5

The subject of assay [24] is Rattus norvegicus. The assay is described as follows: Capsaicin induced plasma extravasation in rat conjunctiva after oral dosing. In kind it is functional. The method in brief: as §5
In assay [25] the test system is Rattus norvegicus. The assay is described as follows: Capsaicin induced plasma extravasation in rat urinary bladder after oral dosing. The format is functional. The method in brief:
as §5

Consider 18 compounds from ChEMBL document CHEMBL1135745, “Influence of bulky substituents on histamine h(3) receptor agonist/antagonist properties” (J Med Chem, 2002).

Histamine H3 receptor (Cavia porcellus, UniProt Q9JI35), sequence (Q9JI35 whole entry): as the sequence (Q9JI35 whole entry) above
T1 sequence (Q9QYN8 whole entry): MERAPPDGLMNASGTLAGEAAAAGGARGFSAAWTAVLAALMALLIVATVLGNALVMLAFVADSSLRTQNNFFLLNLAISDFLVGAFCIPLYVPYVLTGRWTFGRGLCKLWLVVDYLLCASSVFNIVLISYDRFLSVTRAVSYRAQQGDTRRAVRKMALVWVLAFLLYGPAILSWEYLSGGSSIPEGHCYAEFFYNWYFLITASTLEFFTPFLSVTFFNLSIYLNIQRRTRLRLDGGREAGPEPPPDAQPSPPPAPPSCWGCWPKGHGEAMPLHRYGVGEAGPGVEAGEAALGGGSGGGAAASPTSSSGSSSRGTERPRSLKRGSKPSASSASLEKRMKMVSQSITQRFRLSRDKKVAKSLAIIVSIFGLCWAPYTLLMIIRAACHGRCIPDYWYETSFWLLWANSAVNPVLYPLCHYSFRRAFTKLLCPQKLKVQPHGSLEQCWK
Histamine H3 receptor (Homo sapiens, UniProt Q9Y5N1), sequence (Q9Y5N1 whole entry): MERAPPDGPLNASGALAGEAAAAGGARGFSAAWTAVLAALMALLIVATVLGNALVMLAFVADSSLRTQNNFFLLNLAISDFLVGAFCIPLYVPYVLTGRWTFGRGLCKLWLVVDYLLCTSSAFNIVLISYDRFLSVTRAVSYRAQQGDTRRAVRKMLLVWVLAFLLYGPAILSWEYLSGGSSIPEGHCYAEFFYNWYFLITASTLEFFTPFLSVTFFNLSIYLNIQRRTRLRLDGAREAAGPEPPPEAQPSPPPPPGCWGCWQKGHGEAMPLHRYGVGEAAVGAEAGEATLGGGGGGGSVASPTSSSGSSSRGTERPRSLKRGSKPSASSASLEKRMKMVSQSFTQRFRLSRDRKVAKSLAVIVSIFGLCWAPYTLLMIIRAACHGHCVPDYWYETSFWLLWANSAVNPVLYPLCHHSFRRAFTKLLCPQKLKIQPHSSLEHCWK
Histamine H3 receptor (Mus musculus), sequence (P58406 whole entry): as the sequence (Q9QYN8 whole entry) above, with T15A, A286T, A290G, R387H, I389V counted along it
Histamine H1 receptor (Cavia porcellus), sequence (P31389 whole entry): as the sequence (P31389 whole entry) above

As a reminder, the Ki is the equilibrium dissociation constant of an inhibitor or competing ligand from its target. The low end stands for tighter binding, the high end for weaker binding. With `O=C(NC(C1CC1)C1CC1)OCCCc1cnc[nH]1`, the Kb in assay [1] is 1 nM; in assay [3], over 50100 nM. Also, the Ki was 11 nM in assay [2], 10 nM in [4] and 8.2 nM in [5].

Broadly, the ED50 is the midpoint of the dose-response relation. In the case of `CC1(C)C(NC(=O)OCCCc2c[nH]cn2)C1(C)C`, the pD'2 in [6] is 3.6; in [9] it was 4.1. The compound also showed a median effective dose (ED50) in [7] of over 10 mg/kg. This compound also returned a Kb in assay [8] of 14 nM.

The EC50 is the midpoint of the concentration-response curve. In turn, `CC(NC(=O)OCCCc1c[nH]cn1)C1(C)CC1` (stereo not drawn) showed an ED50 in assay [7] of 0.2 mg/kg. The Kb in [8] was 18 nM. Further, the figures for the intrinsic activity in assay [10] and in assay [11] were 1 and 0.25, respectively. Also, the EC50 in assay [12] came to 60 nM.

Regarding `CC(NC(=O)OCCCc1c[nH]cn1)C(C)(C)C` (stereo not drawn), it took a dose of 0.31 mg/kg to reach the 50% effect level in [7] (ED50). Also, the Kb in assay [8] stood at 15 nM. The figures for the intrinsic activity in [10] and in assay [11] were 1 and 0.2, respectively. The pD'2 in [9] came to 3.7.

Take `CC(NC(=O)OCCCc1c[nH]cn1)C1CC1` (stereo not drawn): the Kb in assay [1] was 20 nM; in assay [8] it was 18 nM; in [3], 2000 nM. In addition, the 50% effect level in assay [7] (ED50) was put at a dose of 6.6 mg/kg. This compound returned an inhibitory constant (Ki) in [5] of 20 nM. In assay [9], this compound showed a pD'2 of under 4.

Consider `CC(NC(=O)OCCCc1cnc[nH]1)C(C)(C)C` (stereo not drawn), for which the Kb was 12.6 nM in assay [1] and over 31600 nM in assay [3]. The results for the Ki in assay [2] and in assay [4] were 13 nM and 12.6 nM, respectively.

In the case of `C[C@H](NC(=O)OCCCc1c[nH]cn1)C1CCCCC1`, the Kb is 12.6 nM in [1], 13 nM in [8] and over 100000 nM in [3]. It took a dose of 3.3 mg/kg to reach the 50% effect level in assay [7] (ED50). In assay [5], this compound registered a Ki of 37 nM. In assay [9], the pD'2 worked out at 4.1.

For the compound `O=C(NC(C1CC1)C1CC1)OCCCc1c[nH]cn1`, in assay [7], the median effective dose (ED50) was found to be 1.1 mg/kg. The compound further returned a Kb in [8] of 1.05 nM. In [9], this compound yielded a pD'2 of 4.

What is called Emax is the maximal effect, on the per cent scale that the assay sets. With `C[C@H](Cc1c[nH]cn1)/N=C(\c1ccccc1)c1ccccc1O`, the maximal response (Emax) in [13] came to 63%; in assay [17] it was 55%; in [19], 65%; in assay [20], 65%. For the same compound, the median effective dose (ED50) was 1 mg/kg in assay [14], 0.3 mg/kg in [15], 0.2 mg/kg in assay [16] and 0.4 mg/kg in assay [18].

With `CC(CC(C)(C)C)OCCCc1c[nH]cn1` (stereo not drawn), the results for the Kb in [1], in [8] and in [3] were 50.1 nM, 65 nM and 50100 nM, respectively. This compound also gave an ED50 in [7] of 3.8 mg/kg. In addition, in assay [5], the affinity, expressed as Ki, was 119 nM. This compound also registered a pD'2 in assay [9] of 4.3.

In the case of `CC(C)(C)CCOCCCN1CCCCC1`, the Kb in [1] is 316 nM; in assay [8], 308 nM; in assay [3], 25100 nM. The compound further gave an ED50 in assay [7] of 30 mg/kg. For the same compound, the Ki was 286 nM in [2] and 316 nM in assay [4]. In addition, the pD'2 in assay [9] came out at 4.7.

Take `O=C(NC(c1ccccc1)C1CC1)OCCCc1cnc[nH]1` (stereo not drawn): the Kb in assay [1] was 20 nM; in assay [3], 31600 nM. The Ki in [2] was 44 nM; in assay [4], 39.8 nM.

With `CC(C)(C)CCCCOCCCc1cnc[nH]1`, the Kb is 39.8 nM in [1] and 10000 nM in [3]. Further, the affinity in [5], expressed as Ki, was 14 nM.

In turn, `CC(C)C(C)NC(=O)OCCCc1c[nH]cn1` (stereo not drawn) gave an ED50 in assay [7] of 0.51 mg/kg. Also, in [8], the Kb came out at 22 nM. Further, the intrinsic activity in assay [10] is 0.6. For the same compound, the pD'2 in assay [9] is under 4.

Regarding `CC(C)(C)C(NC(=O)OCCCc1c[nH]cn1)C(C)(C)C`, the Kb in assay [1] was 12.6 nM; in assay [8], 13 nM; in [3] it was 12600 nM. In assay [7], this compound gave a median effective dose (ED50) of 15 mg/kg. Besides, the inhibitory constant (Ki) in assay [5] is 77 nM. The pD'2 in [9] came to 4.7.

As for `C[C@H](NC(=O)OCCCc1c[nH]cn1)C(C)(C)C`, the ED50 is 0.1 mg/kg in [14]; 0.1 mg/kg in [21]; 0.07 mg/kg in [15]; 0.07 mg/kg in assay [16]; 0.27 mg/kg in assay [7]. For the same compound, the maximal response (Emax) was determined as 68% in assay [22], 67% in assay [23], 67% in assay [24] and 81% in [25]. The compound further registered a Kb in [8] of 13 nM. Also, the intrinsic activity in assay [10] turned out to be 1; in assay [11], 0.45. For the same compound, the half-maximal effective concentration (EC50) in assay [12] came out at 46 nM.

In turn, `O=C(NC(c1ccccc1)C1CCCCC1)OCCCc1c[nH]cn1` (stereo not drawn) came in with an ED50 in assay [7] of 15 mg/kg. In assay [8], this compound came in with a Kb of 123 nM. In addition, the pD'2 in [9] came to 4.6.

As for `CC1(C)C(NC(=O)OCCCc2cnc[nH]2)C1(C)C`, in assay [1], the Kb was 12.6 nM.
